For assay [1], the target named is T1, Retinoblastoma-associated protein (Homo sapiens) (UniProt P06400).
T1 sequence (whole entry): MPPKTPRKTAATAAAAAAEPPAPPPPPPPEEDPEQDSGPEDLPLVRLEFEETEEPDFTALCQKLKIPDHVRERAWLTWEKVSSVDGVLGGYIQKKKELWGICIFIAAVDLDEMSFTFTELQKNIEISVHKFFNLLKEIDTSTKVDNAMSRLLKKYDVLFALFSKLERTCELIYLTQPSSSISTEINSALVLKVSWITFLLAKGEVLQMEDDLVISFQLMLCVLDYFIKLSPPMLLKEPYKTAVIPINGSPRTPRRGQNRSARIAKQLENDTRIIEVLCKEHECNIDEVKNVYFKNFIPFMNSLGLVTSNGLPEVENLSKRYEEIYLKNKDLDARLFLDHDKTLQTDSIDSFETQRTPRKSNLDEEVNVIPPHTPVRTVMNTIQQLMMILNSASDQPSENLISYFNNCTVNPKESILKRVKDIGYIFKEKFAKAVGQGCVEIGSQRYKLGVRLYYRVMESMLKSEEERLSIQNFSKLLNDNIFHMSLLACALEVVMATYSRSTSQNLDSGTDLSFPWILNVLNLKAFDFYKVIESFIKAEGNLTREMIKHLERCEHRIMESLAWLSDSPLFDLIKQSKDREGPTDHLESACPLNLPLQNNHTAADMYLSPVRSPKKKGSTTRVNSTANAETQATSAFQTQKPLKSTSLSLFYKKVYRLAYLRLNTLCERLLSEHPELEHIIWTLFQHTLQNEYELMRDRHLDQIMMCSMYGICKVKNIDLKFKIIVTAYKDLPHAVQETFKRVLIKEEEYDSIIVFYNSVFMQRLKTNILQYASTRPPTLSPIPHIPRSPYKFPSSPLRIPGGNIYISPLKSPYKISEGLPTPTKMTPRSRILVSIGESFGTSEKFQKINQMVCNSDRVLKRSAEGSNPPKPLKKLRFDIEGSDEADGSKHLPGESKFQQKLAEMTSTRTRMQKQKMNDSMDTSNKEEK
The experiment in a line: Inhibition of Rb phosphorylation in human KOPN8 cells assessed as ratio of phosphorylated Rb to total Rb levels at 100 uM after 24 hrs by Western blot analysis relative to control. Format: cell-based. The essentials:
(§1)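 KOPN-8 pre-B ALL cells were treated for 3 h and 24 h, with or without N-acetyl cysteine added to a parallel set of cells as an antioxidant/ROS quencher. Lysates were analysed by Western blot for phosphorylated Rb and total Rb. The same blots also probed PARP cleavage, Mcl-1, Ser-2-phosphorylated RNAPII CTD and cMyc.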
Background: A western blot detects proteins with antibodies after separation by electrophoresis.

In assay [2] the test system is KOPN-8. The experiment in a line: Induction of apoptosis in human KOPN8 cells assessed as effect on Mcl-1 level at 100 uM after 24 hrs by Western blot analysis relative to control. The class given is functional. The essentials: (§2)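 KOPN-8 cells were treated at 10–100 µM final, with or without N-acetylcysteine co-addition, for 3 h and 24 h. Lysates were analysed by Western blot for PARP cleavage, Mcl-1, phospho-Ser2 RNAPII CTD, c-Myc, total Rb and pRb. Levels are relative to the vehicle control.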

The test system of assay [3] is KOPN-8. The experiment in a line: Induction of apoptosis in human KOPN8 cells assessed as effect on Mcl-1 level at 10 uM after 24 hrs by Western blot analysis relative to control. The class given is functional. The essentials: as §2
The test system of assay [4] is KOPN-8. The experiment in a line: Induction of apoptosis in human KOPN8 cells assessed as late apoptotic cells at 10 uM after 24 hrs by Annexin V-FITC/propidium iodide staining-based flow cytometry (reference value: 9.5%). Format: functional. The method in brief: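 KOPN-8 cells were treated for 24 h, with a DMSO vehicle control and a staurosporine positive control. Cells were stained with FITC-Annexin V and propidium iodide and analysed by flow cytometry. Quadrant gating separated viable, early apoptotic, late apoptotic (Q2) and necrotic populations.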
On the technique in general: A flow cytometer gives signals particle by particle.

For assay [5], the target named is T1, Retinoblastoma-associated protein (Homo sapiens). The experiment in a line: Inhibition of Rb phosphorylation in human KOPN8 cells assessed as ratio of phosphorylated Rb to total Rb levels at 10 uM after 24 hrs by Western blot analysis relative to control. Format: cell-based. The essentials: as §1
Assay [6] deals with KOPN-8. The experiment in a line: Effect on c-Myc expression in human KOPN8 cells at 100 uM pre-treated with NAC for 1 hr and measured after 24 hrs by Western blot analysis relative to control. Format: functional.
The test system of assay [7] is KOPN-8. The experiment in a line: Induction of apoptosis in human KOPN8 cells assessed as effect on Mcl-1 level at 30 uM pre-treated with NAC for 1 hr and measured after 3 hrs by Western blot analysis relative to control. Format: functional. The essentials: (§3)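 KOPN-8 cells were exposed to compound for 3 h and 24 h, with or without N-acetylcysteine added to a parallel set as antioxidant. Lysates were analysed by Western blot for cleaved PARP, Mcl-1, Ser-2-phosphorylated RNAPII CTD, cMyc, total Rb and pRb. Signals were compared against controls for dose-dependent change.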

For assay [8], the target named is T1, Retinoblastoma-associated protein (Homo sapiens). The experiment in a line: Inhibition of Rb phosphorylation in human KOPN8 cells assessed as ratio of phosphorylated Rb to total Rb levels at 30 uM after 24 hrs by Western blot analysis relative to control. The class given is cell-based. The method in brief:
as §1

In assay [9] the test system is KOPN-8. The experiment in a line: Induction of apoptosis in human KOPN8 cells assessed as upregulation of cleaved PARP level at 100 uM pre-treated with NAC for 1 hr and measured after 3 hrs by Western blot analysis. Format: functional, cell-based. The method in brief:
as §3

The test system of assay [10] is KOPN-8. The experiment in a line: Induction of apoptosis in human KOPN8 cells assessed as effect on Mcl-1 level at 100 uM after 3 hrs by Western blot analysis relative to control. The class given is functional. The essentials: as §2
Assay [11] has as its target T1, Retinoblastoma-associated protein (Homo sapiens). The experiment in a line: Inhibition of Rb phosphorylation in human KOPN8 cells assessed as ratio of phosphorylated Rb to total Rb levels at 100 uM after 3 hrs by Western blot analysis relative to control. The class given is cell-based. The essentials: as §1
The test system of assay [12] is KOPN-8. The experiment in a line: Effect on c-Myc expression in human KOPN8 cells at 0.5 uM after 3 hrs by Western blot analysis relative to control. Format: functional.
Assay [13] deals with T1, Retinoblastoma-associated protein (Homo sapiens). The experiment in a line: Inhibition of Rb phosphorylation in human KOPN8 cells assessed as ratio of phosphorylated Rb to total Rb levels at 0.5 uM after 3 hrs by Western blot analysis relative to control. Format: cell-based. The essentials:
as §1

Assay [14] concerns SUP-B15. The experiment in a line: Induction of apoptosis in human SUP-B15 cells assessed as late apoptotic cells at 5 uM after 24 hrs by Annexin V-FITC/propidium iodide staining-based flow cytometry (reference value: 2.2%). The class given is functional.
Assay [15] deals with MDA-MB-231. The experiment in a line: Cell cycle arrest in human MDA-MB-231 cells assessed as accumulation at G2/M phase at 5 uM after 24 hrs by propidium iodide staining-based flow cytometry (reference value: 9.38%). The class given is functional.
For assay [16], the system named is SUP-B15. The experiment in a line: Induction of apoptosis in human SUP-B15 cells assessed as viable cells at 5 uM after 24 hrs by Annexin V-FITC/propidium iodide staining-based flow cytometry (reference value: 82.8%). Format: functional. The note with it: SUP-B15, 24 h, read-out: Activity.
Assay [17] has as its system KOPN-8. The experiment in a line: Effect on c-Myc expression in human KOPN8 cells at 0.5 uM after 24 hrs by Western blot analysis relative to control. The class given is functional.
For assay [18], the system named is KOPN-8. The experiment in a line: Induction of apoptosis in human KOPN8 cells assessed as upregulation of cleaved PARP level at 0.5 uM after 24 hrs by Western blot analysis. Format: functional, cell-based. The method in brief: as §3
In assay [19] the test system is SUP-B15. The experiment in a line: Induction of apoptosis in human SUP-B15 cells assessed as necrotic cells at 5 uM after 24 hrs by Annexin V-FITC/propidium iodide staining-based flow cytometry (reference value: 9.2%). Format: functional.

Each structure is given as a SMILES string. Activity calls are given as the source filed them. The rule behind the calls is not given here.

For the compound `COc1ccc(-c2c(I)c(=O)c3c(OC)cc(OC)cc3n2S(=O)(=O)c2ccc(OC)cc2)cc1`, the fold change (FC) in assay [1] came to 1; in [2] it was 0.1; in [3], 1.1; in [5], 1; in assay [6], 0.1; in [7] it was 0.8. Further, the fold change (FC) in assay [8] amounted to 1; in [10], 0.6; in assay [11], 1. In assay [4], the Activity is reported as 69.2%. Moreover, the outcome in assay [9] was inactive.
Consider `CN(C)C(=O)c1cc2cnc(Nc3ccc(N4CCNCC4)cn3)nc2n1C1CCCC1` [RIBOCICLIB], for which the “fold change (FC)” value in assay [12] is 1; in assay [13], 1; in assay [17], 1.2. For the same compound, the Activity in [14] was 22.5%; in [15] it was 4.51%; in [19], 25.7%. Moreover, in assay [16], the viability at 5 µM came out at 35.4%. Further, the result in [18] was inactive.

Source of the values: ChEMBL document CHEMBL4196009, “Novel vitexin-inspired scaffold against leukemia” (Eur J Med Chem, 2018).
